High-throughput results (PubChem BioAssay)
The entries come from a sample that favours hits as a whole.
H69AR inhibit: blocks growth of human H69AR lung tumor cells; AID 598; H69AR lung tumor viability, ATP luminescence, 72 h; stronger effect = lower value; viability, % at 10 µM; 6% of 85,000 active;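 active means viability at or below 40%; inactive means viability above 40%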;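 further: multidrug resistant small cell line overexpressing MRP-1 efflux transporter; 100% = mean luminescence of untreated control wells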
Fibroblast inh: blocks proliferation of human lung fibroblasts | LL 47 human lung fibroblast viability, ATP luminescence; stronger effect = lower value | 1.1% of 85,000 active | viability, % at 10 µM;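 active means viability at or below 50% in the single dose screen; inactive means viability above 50%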;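 further: compound exposure lasted 72 h before the ATP readout; 100% = median luminescence of untreated cell-only wells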
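Test system: LL 47 human lung fibroblasts / Quantity: 1,150 cells in each well / Medium: IMEM growth medium with 15% fetal bovine serum / Incubation: 72 h compound exposure at 37 °C after overnight plating / Detection: CellTiter-Glo luminescence measuring cellular ATP / Read-out: % viability versus median cells-only luminescence / Benchmarks: cell-only wells, no compound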
HUVEC prolif 384: human endothelial cell proliferation inhibition; 1.1% of 86,000 active; AID 648; viability, % at 10 µM (by protocol); HUVEC proliferation, CellTiter-Glo luminescence, 72 h; stronger effect = lower value;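 active means viability at or below 30%; inactive means viability above 30%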;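 further: 100% = median luminescence of DMSO-only cell control wells on each plate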
PTEN del growth: growth suppressors of cells with PTEN tumor suppressor deletion | 1.2% of 140,000 active | viability, % at 10 µM | AID 827 | HCT116 PTEN-null viability, CellTiter-Glo, 60 h; stronger effect = lower value;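 active means viability at or below a set limit, 4 SD under the median of all tested compounds, cut at about 3.7% in these data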;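 further: PTEN knockout HCT116 line with beta catenin targeted HCT116 as companion control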
HCT116 bCat-KO: beta-catenin-lacking colon tumor cell growth suppression | viability, % at 10 µM | AID 818 | HCT116 beta-catenin knockout viability, CellTiter-Glo, 60 h; stronger effect = lower value | 1.5% of 140,000 active;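 active means viability at or under a set limit, the compound median less 4 SD, cut at about 6% in these data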;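 further: 0% = Hyamine 1622 control at 20 µM and 100% = untreated cell control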
Active calls of the source: *; · = not tested or not shown.

SMILES	H69AR inhibit	Fibroblast inh	HUVEC prolif 384	PTEN del growth	HCT116 bCat-KO
O=C1C(c2ccnc3ccccc23)=C(O)c2ccccc21	33.6*	73.0	62.4	6.9	9.9
CC(C)Cn1cnc2c(c(-c3ccccc3)c(-c3ccccc3)n2Cc2ccco2)c1=N	1.1*	3.1*	2.5*	3.0*	2.8*
COC(=O)c1ccc(NC(=O)CN(C2CCCCC2)S(C)(=O)=O)cc1	37.9*	88.4	89.8	63.4	76.7
Cc1ccc(C(=O)/C=C\NCc2ccccc2)cc1	·	·	·	88.2	95.7
CN(c1ccc(C(=O)N2CCN(Cc3ccc4c(c3)OCO4)CC2)cc1)S(=O)(=O)c1ccccc1	96.5	94.0	86.0	30.3	33.0
CC1(c2ccccc2)CC(C)(C)N2C(=O)C3(C(C#N)=C(N)Oc4cc(O)ccc43)c3cccc1c32 (centres undefined)	80.4	101.5	12.9*	1.5*	1.4*
COc1ccc(/C(C)=N/OCC(=O)Nc2nc3ccccc3s2)cc1	·	·	·	100.8	95.1
N#CCSc1nc2cc(C(=O)N3CCC(C(N)=O)CC3)ccc2c2nc3ccccc3n12	63.2	98.8	85.5	7.4	5.0*
Cc1cccc(C)c1NS(=O)(=O)c1ccc(NC(=O)c2ccc(Cl)c([N+](=O)[O-])c2)cc1	·	·	·	3.3*	1.9*
CC(C)CNC(=O)CSc1nc(-c2cccs2)cc(C(F)(F)F)n1	94.6	101.3	99.8	91.0	85.9
COc1ccc(OCc2nc(N)nc(Nc3ccccc3)n2)cc1	90.5	92.8	120.0	97.8	93.7
COc1ccccc1-c1cc(-c2ccccc2)nc(SC(C(N)=O)c2ccccc2)c1C#N (centres undefined)	·	·	·	3.5*	53.8
O=C(CSc1ccccc1)Nc1ccc(-c2nc3ccccc3[nH]2)cc1	·	·	·	71.2	79.7
Cc1ccc(/C=C/C(=O)OCC(=O)Nc2cccc(S(=O)(=O)N(C)C)c2)o1	·	·	·	93.9	92.0
CCCCCCc1cc2cc(C(N)=O)c(=N)oc2cc1O	2.0*	101.3	68.0	58.4	84.1
COc1ccc(-c2ncncc2-c2csc(C)n2)c(O)c1OC	91.9	97.6	102.0	97.2	98.3
COc1ccc(CCNC(=O)COC(=O)c2ccco2)cc1OC	103.2	101.4	110.0	99.6	99.3
COC(=O)/C(=C\Nc1ccc(OC)cc1)NC(=O)c1ccc(Cl)cc1Cl	36.2*	88.4	74.6	76.9	64.8
COc1cccc(-c2nc(NC(C)(C)C)c3ccccc3n2)c1O	32.5*	80.0	67.2	75.1	78.5
Cc1c(-c2nc(N)nc(Nc3ccccc3)n2)oc2ccccc12	14.5*	97.3	62.3	48.8	57.9
COc1ccc(Nc2oc(COc3ccccc3F)nc2C#N)cc1	5.4*	92.8	86.9	54.6	56.9
Cc1cc(NC(=O)Nc2cccc(C(F)(F)F)c2)no1	97.8	98.9	86.9	84.6	80.4
CC(C)NC(=S)Nc1ccc2cn[nH]c2c1	·	·	·	94.1	103.4
COC(=O)c1cc(=O)n(Cc2ccco2)c(=Nc2ccc(F)c(Cl)c2)s1	1.5*	7.9*	3.1*	5.1	1.6*
COc1ccc(-c2c3c(nc4sc(C(=O)Nc5ccccc5)c(N)c24)CCC3)cc1	29.8*	80.5	43.3	·	·
SMILES	H69AR inhibit	Fibroblast inh	HUVEC prolif 384	PTEN del growth	HCT116 bCat-KO
O=S1(=O)c2ccccc2N=NN1Cc1ccc(Cl)cc1	1.1*	6.2*	20.6*	103.0	97.3
COC(=O)c1cc(=O)n(CCc2ccccc2F)c(=Nc2ccc(F)c(Cl)c2)s1	1.5*	15.9*	8.9*	11.3	7.8
CCc1ccc(NC(=O)CC2C(=O)Nc3c2c(=O)n(C)c(=O)n3C)cc1 (centres undefined)	94.8	92.9	98.6	85.7	90.2
CCCCCCn1c(C(C)NC(=O)c2ccco2)nc2ccccc21 (centres undefined)	69.0	88.5	84.5	86.0	87.9
N=c1c(C(=O)NCc2ccc(F)cc2)cc2c(=O)n3ccccc3nc2n1Cc1ccco1	·	·	·	61.9	60.1
O=C(NNc1nc2ccc(Cl)cc2s1)c1cc(-c2cccs2)nc2ccccc12	·	·	·	3.7*	4.2*
Cc1c(Cl)cccc1NC(=S)N1CCN(Cc2ccc3c(c2)OCO3)CC1	·	·	·	84.5	87.2
COCc1ccc(O)c2ncccc12	1.1*	3.0*	6.0*	2.1*	2.2*
COc1ccc(NC(=O)CSc2nc3ccccc3c(=O)n2CCC(=O)N2CCCCC2)cc1	39.6*	97.9	79.4	77.7	84.8
COCCCN1CN(Cc2ccccc2)CNC1=S	·	·	·	96.9	90.2
O=S(=O)(c1ccccc1)N1CCN=C1SCc1cccc(Cl)c1	·	·	·	76.5	78.3
OCCNc1ncnc2c1c(-c1ccccc1)c(-c1ccccc1)n2Cc1ccco1	·	·	·	75.2	84.3
CCOC(=O)c1ccccc1OCc1cc(/C=N/n2cnnc2)ccc1OC	35.4*	93.9	85.6	72.9	71.2
N=c1c(C(=O)NCc2ccco2)cc2c(=O)n3ccccc3nc2n1Cc1ccc(Cl)cc1	25.8*	61.1	69.8	10.9	12.5
O=C(NCc1ccccc1)C(=O)NCC1COc2ccccc2O1 (centres undefined)	28.9*	56.0	53.9	24.2	24.1
CC(C)C1N=C(c2ccc3c(c2)OCO3)CC(c2ccccc2O)N1 (centres undefined)	2.1*	55.6	59.1	8.0	5.8*
CCOC(=O)Cn1nc(-c2ccc(F)cc2)oc1=O	101.9	100.5	104.5	97.5	100.8
CCN1CCCC1CNC(=O)C1CCN(Cc2nc(-c3cccc(Br)c3)oc2C)CC1 (centres undefined)	52.5	29.0*	18.2*	6.2	4.7*
CCOC(=O)C1=C(O)/C(=C/c2cn(CC(=O)NCC3CCCO3)c3ccccc23)SC1=Nc1ccc(C)cc1 (centres undefined)	22.6*	26.8*	11.6*	·	·
Cc1cccc(-c2noc(CN(C(=O)C(c3ccccc3)c3ccccc3)C(C)C)n2)c1	75.1	82.4	96.9	59.7	51.4
CC(C)(C)c1ccc(COn2c(=O)c(-c3ccco3)[n+]([O-])c3ccccc32)cc1	34.3*	61.2	72.2	83.6	82.2
CC(Cc1ccccc1)N/C=C1\CC(=O)NC1=O (centres undefined)	90.4	103.3	86.8	76.7	82.3
Cn1c(=O)oc2cc(S(=O)(=O)N3CCCc4ccccc43)ccc21	22.6*	50.2	47.7	14.9	14.6
CC1C/C(=C\c2cccnc2)C(=O)/C(=C/c2cccnc2)C1 (centres undefined)	·	·	·	2.1*	2.7*
Cc1nc(-c2c(C(F)(F)F)noc2-c2ccc(O)cc2O)cs1	88.3	99.1	109.6	83.6	75.0
